Results published in PMC8201661 (Cell chemical biology, 2020).

Tests used:
RPMI 8226 cells [1] = assay: Western blot for mono-/poly-Ub and PARP-1; type: cell-based, human; details: RPMI 8226 cells treated with various concentrations for 6 h
Procedure, shortened: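 RPMI 8226 cells (1,000,000/well) given a range of test-compound concentrations (1000x DMSO stock) or DMSO for 6 h. Lysis in RIPA with protease inhibitors (5 min, ice), then sonication and clearing at 17000 x g. Protein by BCA. After SDS-PAGE and PVDF wet transfer, membranes blocked in 5% milk/TBST and probed for PARP-1 (1:1,000 in 5% BSA/TBST), mono/poly-ubiquitin and α-tubulin as loading control.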

[2] = test system: 20S proteasome subunits PSMB5, PSMB10, PSMA5, PSMB1, and PSMB2; assay: In situ competitive LC-MS/MS pull-down with probe 20; type: cell-based, human; details: RPMI 8226 cells, 100 nM 1 for 6 hours, then 10 μM 20; LFQ, n = 6
Procedure, shortened: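 RPMI 8226 cells grown to confluence, then given fresh medium with 100 nM test compound (1000x DMSO stock) or DMSO for 6 h. Washed cells were sonicated in PBS. Lysate (2.32 mg/mL) got 10 μM alkyne probe, 1 h r.t. CuAAC used 30 μM biotin azide, 1 mM TCEP, 100 μM TBTA and 1 mM CuSO4 (1 h), then streptavidin enrichment and on-bead TCEP/iodoacetamide treatment. Trypsin digest, LC-MS/MS, LFQ ratios; n = 6 (3 biological × 2 technical).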

RPMI 8226 cells [3] = assay: Cell toxicity, WST-1 assay, RPMI 8226; type: cell-based; details: Homo sapiens, RPMI-8226, 48 h, read-out: EC50 cytotoxicity, RPMI 8226
MM1.R cells = assay: Cell toxicity, WST-1 assay, MM1.R; type: cell-based; details: Homo sapiens, MM.1R, 48 h, read-out: EC50 cytotoxicity, MM1.R
Procedure, shortened: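 MM1.R cells grown in RPMI-1640 with 10% FBS, non-essential amino acids and penicillin/streptomycin at 37 °C, 5% CO2. Cells exposed to a range of test-compound concentrations for 24 h or 48 h. Viability read by WST-1 per manufacturer's protocol as values relative to control, n = 3. EC50 fitted from concentration–response.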

MM1.R = details: read-out: Previously reported cytotoxicity, MM1.R; ref Hideshima et al., 2001; cited from earlier work
RPMI 8226 = details: cited from earlier work

**Q.** What does the source list for CC(C)CCCCC/C=C/C=C/C(=O)N[C@H](C(=O)N[C@H]1C[C@@H](O)CCNC(=O)/C=C/[C@H](C)NC1=O)[C@@H](C)O [Compound 1, (2E,4E)-N-((2S,3R)-3-hydroxy-1-(((5S,8S,10S,E)-10-hydroxy-5-methyl-2,7-dioxo-1,6-diazacyclododec-3-en-8-yl)amino)-1-oxobutan-2-yl)-11-methyldodeca-2,4-dienamide]?
**A.** PARP-1 Western blot (apoptosis marker) (RPMI 8226 cells [1]): PARP-1 cleavage; Ubiquitinated proteins (mono-/poly-ubiquitin Western blot) (RPMI 8226 cells [1]): concentration-dependent increase in ubiquitinated proteins; Competition of 20-enriched PSMB5, PSMB10, PSMA5, PSMB1 and PSMB2 [2]: > 50%; EC50 (RPMI 8226 cells [3]): 31 nM; EC50 (MM1.R cells): 23 nM

**Q.** Which EC50 (MM1.R) does the source give for CC(C)C[C@H](NC(=O)[C@H](Cc1ccccc1)NC(=O)c1cnccn1)B(O)O [bortezomib] here?
**A.** The EC50 was 3 nM.

**Q.** Which EC50 (RPMI 8226) does the source give for CC(C)C[C@H](NC(=O)[C@H](CCc1ccccc1)NC(=O)CN1CCOCC1)C(=O)N[C@@H](Cc1ccccc1)C(=O)N[C@@H](CC(C)C)C(=O)[C@@]1(C)CO1 [carfilzomib] here?
**A.** The EC50 was 5 nM.
